Reference: PMC3770188 (ACS medicinal chemistry letters, 2013)
Read-outs that look alike come from different tables or passages of the source.

Assays:
RARs [1] = settings: concomitantly transfected RARs; cited from earlier work
spermatogenesis in mice [2] = test: IV and IP administration, effect on spermatogenesis in mice; type: in vivo, CD1 mice
Summary of the method: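 Male CD1 mice dosed daily with test compound at 10 mg/kg by IV (for 3, 6 or 7 days; n = 2 for 6 and 7 days) or IP (7 days), against vehicle-only controls. Testes taken […] were sectioned and examined histologically for spermatid alignment and release in tubules. Reversibility was assessed by testis histology 4 weeks post-treatment.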

RARβ = molecular target: T1, RARβ (Homo sapiens, UniProt P10826); test: Transactivation competition assay; type: cell-based; settings: HeLa cells, 10^−7M ATRA, increasing concentrations of retinoid, 24 hours
T1 sequence (P10826 1-455): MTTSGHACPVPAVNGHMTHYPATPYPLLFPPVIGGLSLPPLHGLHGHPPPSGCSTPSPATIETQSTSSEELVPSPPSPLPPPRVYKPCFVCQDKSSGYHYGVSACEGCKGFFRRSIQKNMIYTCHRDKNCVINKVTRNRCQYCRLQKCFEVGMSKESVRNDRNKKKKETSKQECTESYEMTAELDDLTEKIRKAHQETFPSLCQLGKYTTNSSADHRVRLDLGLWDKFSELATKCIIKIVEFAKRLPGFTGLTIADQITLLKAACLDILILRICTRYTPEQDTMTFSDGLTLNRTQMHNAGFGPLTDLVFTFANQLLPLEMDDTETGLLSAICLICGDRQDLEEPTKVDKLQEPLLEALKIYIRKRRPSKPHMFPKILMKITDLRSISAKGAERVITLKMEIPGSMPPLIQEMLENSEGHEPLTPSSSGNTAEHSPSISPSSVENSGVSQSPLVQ
Summary of the method: (§1)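 HeLa cells were cotransfected with receptor/CAT reporter constructs plus a constant β-galactosidase plasmid as internal control. Cells were incubated with submaximal ATRA (10–7 M) plus increasing concentrations of test compound, and CAT expression was measured after 24 h. Dilution medium without retinoid served as vehicle control and ATRA as positive control.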

spermatogenesis in mice [3] = test: Oral administration, effect on spermatogenesis in mice; type: in vivo, CD1 mice; settings: for Morphology of caudal epididymides: oral 10 mg/kg for 7 days; for Morphology of caudal epididymides / Epididymal sperm motility: 1-month post-treatment; for Testicular weight compared with control: oral 2 and 10 mg/kg for 7 days, mean±SD of five mice; for Effect on spermatogenesis (testis morphology): oral 2.0 and 10 mg/kg for 7 days, one-month after dosing; for Epididymal sperm motility: oral, 7 days
Summary of the method: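 Male CD1 mice received test compound by oral gavage daily at 2 or 10 mg/kg for 7 days; controls got vehicle alone for 7 days. Body weight was monitored throughout. One month post-treatment, testes were collected and weighed (mean ± SD, five mice per regimen; […] Student's t-test vs age-matched controls). Testes and epididymides were sectioned for histology with tubule staging.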

RARγ = molecular target: T2, RARγ (Homo sapiens, UniProt P13631); test: Transactivation competition assay; type: cell-based; settings: HeLa cells, 10^−7M ATRA, increasing concentrations of retinoid, 24 hours
T2 sequence (P13631 1-454): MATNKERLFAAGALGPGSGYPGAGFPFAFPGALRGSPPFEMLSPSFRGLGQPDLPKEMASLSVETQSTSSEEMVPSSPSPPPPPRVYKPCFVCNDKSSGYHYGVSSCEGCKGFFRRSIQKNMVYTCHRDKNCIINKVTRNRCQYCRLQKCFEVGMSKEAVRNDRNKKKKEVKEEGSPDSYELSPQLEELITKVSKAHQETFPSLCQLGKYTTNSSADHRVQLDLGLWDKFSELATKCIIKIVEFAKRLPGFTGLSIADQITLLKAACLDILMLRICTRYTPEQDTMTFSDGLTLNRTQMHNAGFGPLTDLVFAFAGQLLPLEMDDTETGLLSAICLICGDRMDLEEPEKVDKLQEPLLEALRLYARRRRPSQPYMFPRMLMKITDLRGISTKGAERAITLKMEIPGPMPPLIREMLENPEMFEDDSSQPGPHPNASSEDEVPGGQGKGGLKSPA
Summary of the method: as §1

RARs [4] = test: Transactivation assay; type: cell-based; settings: concomitantly transfected RARs
spermatogenesis in mice [5] = settings: oral, low levels; cited from earlier work

## Cc1ccc(C2=CCC(C)(C)c3ccc(C(=O)Nc4ccc(C(=O)O)cc4)cc32)cc1 [compound 2]
RARs [1]
  Induction of RARE-CAT reporter expression by compound alone: did not, by themselves, induce reporter expression
Spermatogenesis in mice [2]; IV 10 mg/kg for 6 and 7 days, one-day post-treatment
  Effect on spermatid alignment and sperm release: Acute disruptive effects
Spermatogenesis in mice [2]; IV, 4-weeks post-treatment
  Effect on spermatogenesis 4-weeks post-treatment (reversibility): No effect on spermatogenesis
RARβ
  Competition of ATRA-induced CAT expression, RARβ: minimal activity
Spermatogenesis in mice [3]
  Morphology of caudal epididymides: appeared normal
  Testicular weight compared with control: No significant differences
  Effect on spermatogenesis (testis morphology): no effect on spermatogenesis
  Epididymal sperm motility: normal motility
RARγ
  Competition of ATRA-induced CAT expression, RARγ: minimal activity

## CC1(C)CC=C(c2cnc3ccccc3c2)c2cc(C(=O)Nc3ccc(C(=O)O)cc3)ccc21 [compound 3]
RARβ
  Competition of ATRA-induced CAT expression, RARβ: minimal activity
Spermatogenesis in mice [3]
  Morphology of caudal epididymides: appeared normal
  Testicular weight compared with control: No significant differences
  Effect on spermatogenesis (testis morphology): no effect on spermatogenesis
  Epididymal sperm motility: normal motility
RARs [4]
  Induction of RARE-CAT reporter expression by compound alone: did not, by themselves, induce reporter expression
RARγ
  Competition of ATRA-induced CAT expression, RARγ: minimal activity

## CC1(C)CC=C(c2ccccc2)c2cc(/C=C/c3ccc(C(=O)O)cc3)ccc21 [compound 1]
Spermatogenesis in mice [5]
  Effect on spermatogenesis in mice: inhibited spermatogenesis
  Side-effects in mice: without any observable side-effects
